According to ChEMBL document CHEMBL3046780, “Syntheses and herbicidal activity of new triazolopyrimidine-2-sulfonamides as acetohydroxyacid synthase inhibitor” (Bioorg Med Chem, 2010):

What was measured:
Polygonum humifusum [1] = assay: Post-emergence herbicidal activity against Polygonum humifusum assessed as growth inhibition at 75 g ai/ha measured 15 days post compound treatment under green house conditions; assay type: functional; details: 360 h, read-out: GI
Procedure, shortened: (§1)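 Compounds formulated as 100 g/L emulsifiable concentrate (DMF solvent, Tween-80 emulsifier), diluted with water, sprayed post-emergence on pot-grown weeds in clay soil (pH 6.5, 1.6% organic matter). Seeds sown 1-3 cm deep, grown at 15-30 °C. Dicots were treated at the 2-leaf stage and monocots at the 1-leaf stage. Untreated and DMF-treated controls were included. Injury was rated visually 15 days after treatment.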

Polygonum humifusum [2] = assay: Post-emergence herbicidal activity against Polygonum humifusum assessed as growth inhibition at 37.5 g ai/ha measured 15 days post compound treatment under green house conditions; assay type: functional; details: 360 h, read-out: GI; procedure, shortened: as §1
Galium aparine [3] = assay: Post-emergence herbicidal activity against Galium aparine assessed as growth inhibition at 75 g ai/ha measured 15 days post compound treatment under green house conditions; assay type: functional; details: 360 h, read-out: GI; procedure, shortened: as §1
Galium aparine [4] = assay: Post-emergence herbicidal activity against Galium aparine assessed as growth inhibition at 150 g ai/ha measured 15 days post compound treatment under green house conditions; assay type: functional; details: 360 h, read-out: GI; procedure, shortened: as §1
Galium aparine [5] = assay: Post-emergence herbicidal activity against Galium aparine assessed as growth inhibition at 37.5 g ai/ha measured 15 days post compound treatment under green house conditions; assay type: functional; details: 360 h, read-out: GI; procedure, shortened: as §1
Eclipta prostrata [6] = assay: Post-emergence herbicidal activity against Eclipta prostrata assessed as growth inhibition at 150 g ai/ha measured 15 days post compound treatment under green house conditions; assay type: functional; details: 360 h, read-out: GI; procedure, shortened: as §1
Amaranthus retroflexus [7] = assay: Post-emergence herbicidal activity against Amaranthus retroflexus assessed as growth inhibition at 150 g ai/ha measured 15 days post compound treatment under green house conditions; assay type: functional; details: 360 h, read-out: GI; procedure, shortened: as §1
Brassica juncea = assay: Post-emergence herbicidal activity against Brassica juncea assessed as growth inhibition at 150 g ai/ha measured 15 days post compound treatment under green house conditions; assay type: functional; details: 360 h, read-out: GI; procedure, shortened: as §1
Poa annua = assay: Post-emergence herbicidal activity against Poa annua assessed as growth inhibition at 150 g ai/ha measured 15 days post compound treatment under green house conditions; assay type: functional; details: 360 h, read-out: GI; procedure, shortened: as §1
Digitaria sanguinalis = assay: Post-emergence herbicidal activity against Digitaria sanguinalis (hairy crabgrass) assessed as growth inhibition at 150 g ai/ha measured 15 days post compound treatment under green house conditions; assay type: functional; details: 360 h, read-out: GI; procedure, shortened: as §1
Echinochloa crus-galli = assay: Post-emergence herbicidal activity against Echinochloa crus-galli (barnyard grass) assessed as growth inhibition at 150 g ai/ha measured 15 days post compound treatment under green house conditions; assay type: functional; details: 360 h, read-out: GI; procedure, shortened: as §1
Chenopodium album [8] = assay: Post-emergence herbicidal activity against Chenopodium album assessed as growth inhibition at 37.5 g ai/ha measured 15 days post compound treatment under green house conditions; assay type: functional; details: 360 h, read-out: GI; procedure, shortened: as §1
Cyperus iria [9] = assay: Post-emergence herbicidal activity against Cyperus iria assessed as growth inhibition at 150 g ai/ha measured 15 days post compound treatment under green house conditions; assay type: functional; details: 360 h, read-out: GI; procedure, shortened: as §1
Cyperus iria [10] = assay: Post-emergence herbicidal activity against Cyperus iria assessed as growth inhibition at 75 g ai/ha measured 15 days post compound treatment under green house conditions; assay type: functional; details: 360 h, read-out: GI; procedure, shortened: as §1
Cyperus iria [11] = assay: Post-emergence herbicidal activity against Cyperus iria assessed as growth inhibition at 37.5 g ai/ha measured 15 days post compound treatment under green house conditions; assay type: functional; details: 360 h, read-out: GI; procedure, shortened: as §1
Cerastium arvense [12] = assay: Post-emergence herbicidal activity against Cerastium arvense assessed as growth inhibition at 150 g ai/ha measured 15 days post compound treatment under green house conditions; assay type: functional; details: 360 h, read-out: GI; procedure, shortened: as §1
Cerastium arvense [13] = assay: Post-emergence herbicidal activity against Cerastium arvense assessed as growth inhibition at 75 g ai/ha measured 15 days post compound treatment under green house conditions; assay type: functional; details: 360 h, read-out: GI; procedure, shortened: as §1
Cerastium arvense [14] = assay: Post-emergence herbicidal activity against Cerastium arvense assessed as growth inhibition at 37.5 g ai/ha measured 15 days post compound treatment under green house conditions; assay type: functional; details: 360 h, read-out: GI; procedure, shortened: as §1
Polygonum humifusum [15] = assay: Post-emergence herbicidal activity against Polygonum humifusum assessed as growth inhibition at 150 g ai/ha measured 15 days post compound treatment under green house conditions; assay type: functional; details: 360 h, read-out: GI; procedure, shortened: as §1
Eclipta prostrata [16] = assay: Post-emergence herbicidal activity against Eclipta prostrata assessed as growth inhibition at 75 g ai/ha measured 15 days post compound treatment under green house conditions; assay type: functional; details: 360 h, read-out: GI; procedure, shortened: as §1
Eclipta prostrata [17] = assay: Post-emergence herbicidal activity against Eclipta prostrata assessed as growth inhibition at 37.5 g ai/ha measured 15 days post compound treatment under green house conditions; assay type: functional; details: 360 h, read-out: GI; procedure, shortened: as §1
Rumex acetosa [18] = assay: Post-emergence herbicidal activity against Rumex acetosa assessed as growth inhibition at 150 g ai/ha measured 15 days post compound treatment under green house conditions; assay type: functional; details: 360 h, read-out: GI; procedure, shortened: as §1
Rumex acetosa [19] = assay: Post-emergence herbicidal activity against Rumex acetosa assessed as growth inhibition at 75 g ai/ha measured 15 days post compound treatment under green house conditions; assay type: functional; details: 360 h, read-out: GI; procedure, shortened: as §1
Rumex acetosa [20] = assay: Post-emergence herbicidal activity against Rumex acetosa assessed as growth inhibition at 37.5 g ai/ha measured 15 days post compound treatment under green house conditions; assay type: functional; details: 360 h, read-out: GI; procedure, shortened: as §1
Amaranthus retroflexus [21] = assay: Post-emergence herbicidal activity against Amaranthus retroflexus assessed as growth inhibition at 75 g ai/ha measured 15 days post compound treatment under green house conditions; assay type: functional; details: 360 h, read-out: GI; procedure, shortened: as §1
Amaranthus retroflexus [22] = assay: Post-emergence herbicidal activity against Amaranthus retroflexus assessed as growth inhibition at 37.5 g ai/ha measured 15 days post compound treatment under green house conditions; assay type: functional; details: 360 h, read-out: GI; procedure, shortened: as §1
Chenopodium album [23] = assay: Post-emergence herbicidal activity against Chenopodium album assessed as growth inhibition at 150 g ai/ha measured 15 days post compound treatment under green house conditions; assay type: functional; details: 360 h, read-out: GI; procedure, shortened: as §1
Chenopodium album [24] = assay: Post-emergence herbicidal activity against Chenopodium album assessed as growth inhibition at 75 g ai/ha measured 15 days post compound treatment under green house conditions; assay type: functional; details: 360 h, read-out: GI; procedure, shortened: as §1
[25] = target: T1, Acetolactate synthase, chloroplastic (Arabidopsis thaliana, UniProt P17597)
T1 sequence (P17597 whole entry): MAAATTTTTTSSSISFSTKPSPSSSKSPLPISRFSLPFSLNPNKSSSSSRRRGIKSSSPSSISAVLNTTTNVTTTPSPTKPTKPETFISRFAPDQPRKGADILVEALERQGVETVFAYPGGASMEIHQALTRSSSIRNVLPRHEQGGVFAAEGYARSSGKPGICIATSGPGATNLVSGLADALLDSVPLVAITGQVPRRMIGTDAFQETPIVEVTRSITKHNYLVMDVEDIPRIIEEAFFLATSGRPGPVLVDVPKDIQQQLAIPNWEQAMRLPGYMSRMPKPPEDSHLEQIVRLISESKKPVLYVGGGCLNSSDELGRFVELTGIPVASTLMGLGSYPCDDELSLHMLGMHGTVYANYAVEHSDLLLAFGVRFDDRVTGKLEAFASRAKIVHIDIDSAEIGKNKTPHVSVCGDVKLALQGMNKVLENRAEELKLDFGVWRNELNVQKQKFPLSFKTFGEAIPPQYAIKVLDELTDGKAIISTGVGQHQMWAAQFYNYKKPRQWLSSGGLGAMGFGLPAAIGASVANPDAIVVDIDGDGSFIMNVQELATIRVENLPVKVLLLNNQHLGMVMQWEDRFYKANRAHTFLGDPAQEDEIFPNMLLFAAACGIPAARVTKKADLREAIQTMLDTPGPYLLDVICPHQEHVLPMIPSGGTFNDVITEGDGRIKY

SMILES | inhibition of growth at 75 g/ha (Polygonum humifusum [1]) | inhibition of growth at 37.5 g/ha (Polygonum humifusum [2]) | inhibition of growth at 75 g/ha (Galium aparine [3]) | inhibition of growth at 150 g/ha (Galium aparine [4]) | inhibition of growth at 37.5 g/ha (Galium aparine [5]) | inhibition of growth at 150 g/ha (Eclipta prostrata [6]) | inhibition of growth at 150 g/ha (Amaranthus retroflexus [7]) | inhibition of growth at 150 g/ha (Brassica juncea) | inhibition of growth at 150 g/ha (Poa annua) | inhibition of growth at 150 g/ha (Digitaria sanguinalis) | inhibition of growth at 150 g/ha (Echinochloa crus-galli) | inhibition of growth at 37.5 g/ha (Chenopodium album [8]) | inhibition of growth at 150 g/ha (Cyperus iria [9]) | inhibition of growth at 75 g/ha (Cyperus iria [10]) | inhibition of growth at 37.5 g/ha (Cyperus iria [11]) | inhibition of growth at 150 g/ha (Cerastium arvense [12]) | inhibition of growth at 75 g/ha (Cerastium arvense [13]) | inhibition of growth at 37.5 g/ha (Cerastium arvense [14]) | inhibition of growth at 150 g/ha (Polygonum humifusum [15]) | inhibition of growth at 75 g/ha (Eclipta prostrata [16]) | further results
Cc1ccn2nc(S(=O)(=O)Nc3c(F)cccc3F)nc2n1 | ≥ 90% | ≥ 80% | 50% | ≥ 80% | 50% | ≥ 90% | ≥ 90% | ≥ 90% | 50% | ≥ 80% | 50% | 50% | 50% | 50% | 50% | ≥ 90% | ≥ 90% | ≥ 90% | ≥ 90% | ≥ 90% | inhibition of growth at 37.5 g/ha (Eclipta prostrata [17]): ≥ 90%; inhibition of growth at 150 g/ha (Rumex acetosa [18]): ≥ 80%; inhibition of growth at 75 g/ha (Rumex acetosa [19]): 50%; inhibition of growth at 37.5 g/ha (Rumex acetosa [20]): 50%; inhibition of growth at 75 g/ha (Amaranthus retroflexus [21]): ≥ 90%; inhibition of growth at 37.5 g/ha (Amaranthus retroflexus [22]): ≥ 90%; inhibition of growth at 150 g/ha (Chenopodium album [23]): ≥ 90%; inhibition of growth at 75 g/ha (Chenopodium album [24]): ≥ 90%; Ki [25]: 0.36 µM
Cc1nc(C(F)(F)F)cc2nc(S(=O)(=O)Nc3c(F)cccc3F)nn12 | < 50% | < 50% | ≥ 80% | ≥ 80% | 50% | ≥ 80% | < 50% | ≥ 80% | < 50% | < 50% | < 50% | ≥ 80% | < 50% | < 50% | < 50% | 50% | 50% | 50% | 50% | ≥ 80% | inhibition of growth at 37.5 g/ha (Eclipta prostrata [17]): 50%; inhibition of growth at 150 g/ha (Rumex acetosa [18]): 50%; inhibition of growth at 75 g/ha (Rumex acetosa [19]): 50%; inhibition of growth at 37.5 g/ha (Rumex acetosa [20]): 50%; inhibition of growth at 75 g/ha (Amaranthus retroflexus [21]): < 50%; inhibition of growth at 37.5 g/ha (Amaranthus retroflexus [22]): < 50%; inhibition of growth at 150 g/ha (Chenopodium album [23]): ≥ 90%; inhibition of growth at 75 g/ha (Chenopodium album [24]): ≥ 80%; Ki [25]: 70.6 µM
COC(=O)c1cccc(Cl)c1NS(=O)(=O)c1nc2c(Cl)c(C)nc(C)n2n1 | 50% | 50% | ≥ 80% | ≥ 80% | ≥ 80% | ≥ 50% | 50% | ≥ 90% | < 50% | < 50% | < 50% | ≥ 80% | 50% | 50% | 50% | 50% | 50% | < 50% | 50% | 50% | inhibition of growth at 37.5 g/ha (Eclipta prostrata [17]): 50%; inhibition of growth at 150 g/ha (Rumex acetosa [18]): 50%; inhibition of growth at 75 g/ha (Rumex acetosa [19]): 50%; inhibition of growth at 37.5 g/ha (Rumex acetosa [20]): 50%; inhibition of growth at 75 g/ha (Amaranthus retroflexus [21]): 50%; inhibition of growth at 37.5 g/ha (Amaranthus retroflexus [22]): 50%; inhibition of growth at 150 g/ha (Chenopodium album [23]): ≥ 80%; inhibition of growth at 75 g/ha (Chenopodium album [24]): ≥ 80%
Cc1nc(C(F)(F)F)cc2nc(S(=O)(=O)Nc3c(Cl)cccc3Cl)nn12 | ≥ 80% | 50% | ≥ 80% | ≥ 80% | 50% | ≥ 90% | < 50% | ≥ 90% | < 50% | < 50% | < 50% | ≥ 80% | 50% | 50% | 50% | 50% | 50% | < 50% | ≥ 80% | 50% | inhibition of growth at 37.5 g/ha (Eclipta prostrata [17]): 50%; inhibition of growth at 150 g/ha (Rumex acetosa [18]): ≥ 80%; inhibition of growth at 75 g/ha (Rumex acetosa [19]): ≥ 80%; inhibition of growth at 37.5 g/ha (Rumex acetosa [20]): ≥ 80%; inhibition of growth at 75 g/ha (Amaranthus retroflexus [21]): < 50%; inhibition of growth at 37.5 g/ha (Amaranthus retroflexus [22]): < 50%; inhibition of growth at 150 g/ha (Chenopodium album [23]): ≥ 90%; inhibition of growth at 75 g/ha (Chenopodium album [24]): ≥ 80%; Ki [25]: 5.02 µM
